Active and inactive are the calls of the source. The rule behind the calls is not given here.
Assays:
Mus musculus = experiment: Induction of S1P1-mediated lymphopenia in mouse assessed as lymphocyte depletion at 10 mg/kg, ip after 20 hrs; assay type: functional; conditions: route intraperitoneal
Method in brief: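 Mice received a single ip injection. Lymphocyte depletion from peripheral blood was assessed 20 h after dosing.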

[1] = target: T1, Sphingosine kinase 2 (Homo sapiens) (UniProt Q9NRA0); experiment: Activity at human SPHK2 at 100 uM
T1 sequence (whole entry): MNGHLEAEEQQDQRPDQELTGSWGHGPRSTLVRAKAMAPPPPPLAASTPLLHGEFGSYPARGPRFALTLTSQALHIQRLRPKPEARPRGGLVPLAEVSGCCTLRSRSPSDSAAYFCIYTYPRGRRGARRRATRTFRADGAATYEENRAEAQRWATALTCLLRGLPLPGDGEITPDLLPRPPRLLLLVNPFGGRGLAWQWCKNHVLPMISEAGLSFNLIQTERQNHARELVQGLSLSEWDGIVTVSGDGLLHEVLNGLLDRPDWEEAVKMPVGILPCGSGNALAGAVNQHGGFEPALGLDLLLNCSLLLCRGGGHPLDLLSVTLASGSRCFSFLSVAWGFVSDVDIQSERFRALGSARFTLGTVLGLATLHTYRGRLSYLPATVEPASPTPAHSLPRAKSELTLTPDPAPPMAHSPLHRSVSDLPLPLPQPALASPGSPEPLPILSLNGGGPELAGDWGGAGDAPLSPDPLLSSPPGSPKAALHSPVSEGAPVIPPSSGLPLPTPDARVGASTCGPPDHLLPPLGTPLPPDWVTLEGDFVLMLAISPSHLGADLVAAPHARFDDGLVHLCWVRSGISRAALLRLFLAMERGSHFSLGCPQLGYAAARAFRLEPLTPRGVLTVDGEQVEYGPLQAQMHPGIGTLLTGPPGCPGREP

[2] = target: Sphingosine 1-phosphate receptor 5 (Homo sapiens) (UniProt Q9H228); experiment: Ratio of agonistic EC50 for S1P to compound for human S1P5 receptor by [35S]GTPgammaS binding assay; assay type: functional
Sequence of Sphingosine 1-phosphate receptor 5 (Homo sapiens) (Q9H228 whole entry): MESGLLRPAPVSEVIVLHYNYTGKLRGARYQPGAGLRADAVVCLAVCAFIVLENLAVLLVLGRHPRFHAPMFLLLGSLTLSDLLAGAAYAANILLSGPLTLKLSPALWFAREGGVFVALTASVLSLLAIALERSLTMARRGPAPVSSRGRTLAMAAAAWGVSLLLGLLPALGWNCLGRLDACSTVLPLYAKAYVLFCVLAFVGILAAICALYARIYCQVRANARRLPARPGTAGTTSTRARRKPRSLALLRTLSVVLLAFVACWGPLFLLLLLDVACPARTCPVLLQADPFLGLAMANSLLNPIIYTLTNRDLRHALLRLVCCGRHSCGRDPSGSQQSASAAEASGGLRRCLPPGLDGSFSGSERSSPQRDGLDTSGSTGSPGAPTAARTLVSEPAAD
Method in brief: (§1)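 The chemically phosphorylated compounds were tested as agonists at each individual S1P receptor. Agonist-stimulated binding of GTP[γ-35S] to membranes was measured. EC50 and Emax were normalized to those of S1P run in the same assay.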

[3] = target: Sphingosine 1-phosphate receptor 1 (Homo sapiens) (UniProt P21453); experiment: Ratio of agonistic Emax for S1P to compound for human S1P1 receptor by [35S]GTPgammaS binding assay; assay type: functional; method in brief: as §1
Sequence of Sphingosine 1-phosphate receptor 1 (Homo sapiens) (P21453 whole entry): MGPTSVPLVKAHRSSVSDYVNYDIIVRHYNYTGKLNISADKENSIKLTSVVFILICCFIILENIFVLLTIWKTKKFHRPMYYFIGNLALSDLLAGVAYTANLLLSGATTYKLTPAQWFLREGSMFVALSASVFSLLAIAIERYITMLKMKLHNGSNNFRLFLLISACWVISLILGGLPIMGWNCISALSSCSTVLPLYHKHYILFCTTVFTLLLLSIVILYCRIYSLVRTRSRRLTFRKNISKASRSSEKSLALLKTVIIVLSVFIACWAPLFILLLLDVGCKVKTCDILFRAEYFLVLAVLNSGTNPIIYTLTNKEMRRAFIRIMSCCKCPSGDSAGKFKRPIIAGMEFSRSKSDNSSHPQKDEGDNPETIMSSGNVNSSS

[4] = target: Sphingosine 1-phosphate receptor 3 (Homo sapiens) (UniProt Q99500); experiment: Ratio of agonistic EC50 for S1P to compound for human S1P3 receptor by [35S]GTPgammaS binding assay; assay type: functional; method in brief: as §1
Sequence of Sphingosine 1-phosphate receptor 3 (Homo sapiens) (Q99500 whole entry): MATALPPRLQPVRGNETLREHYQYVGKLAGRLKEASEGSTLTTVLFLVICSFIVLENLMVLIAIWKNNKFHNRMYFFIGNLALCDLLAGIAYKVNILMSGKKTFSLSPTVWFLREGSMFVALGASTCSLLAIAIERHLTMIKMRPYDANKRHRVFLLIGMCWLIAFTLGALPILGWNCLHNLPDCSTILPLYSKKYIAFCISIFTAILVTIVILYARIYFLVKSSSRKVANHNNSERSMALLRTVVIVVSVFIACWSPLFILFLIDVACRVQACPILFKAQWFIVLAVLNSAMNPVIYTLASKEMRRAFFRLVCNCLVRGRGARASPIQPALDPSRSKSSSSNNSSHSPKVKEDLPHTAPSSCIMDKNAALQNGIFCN

[5] = target: Sphingosine 1-phosphate receptor 3 (Homo sapiens) (UniProt Q99500); experiment: Ratio of agonistic Emax for S1P to compound for human S1P3 receptor by [35S]GTPgammaS binding assay; assay type: functional; method in brief: as §1
[6] = target: Sphingosine 1-phosphate receptor 5 (Homo sapiens) (UniProt Q9H228); experiment: Ratio of agonistic Emax for S1P to compound for human S1P5 receptor by [35S]GTPgammaS binding assay; assay type: functional; method in brief: as §1
[7] = target: Sphingosine 1-phosphate receptor 1 (Homo sapiens) (UniProt P21453); experiment: Ratio of agonistic EC50 for S1P to compound for human S1P1 receptor by [35S]GTPgammaS binding assay; assay type: functional; method in brief: as §1
[8] = target: Sphingosine 1-phosphate receptor 2 (Homo sapiens) (UniProt O95136); experiment: Ratio of agonistic Emax for S1P to compound for human S1P2 receptor by [35S]GTPgammaS binding assay; assay type: functional; method in brief: as §1
Sequence of Sphingosine 1-phosphate receptor 2 (Homo sapiens) (O95136 whole entry): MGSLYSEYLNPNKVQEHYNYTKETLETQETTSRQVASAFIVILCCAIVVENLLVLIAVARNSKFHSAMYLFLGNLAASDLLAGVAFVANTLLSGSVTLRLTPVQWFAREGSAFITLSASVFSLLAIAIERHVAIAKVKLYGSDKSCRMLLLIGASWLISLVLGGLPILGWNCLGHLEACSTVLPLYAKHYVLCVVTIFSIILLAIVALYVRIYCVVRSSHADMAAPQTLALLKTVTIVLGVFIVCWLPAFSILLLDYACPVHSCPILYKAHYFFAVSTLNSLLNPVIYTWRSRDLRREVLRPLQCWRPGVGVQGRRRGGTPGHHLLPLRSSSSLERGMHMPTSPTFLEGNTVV

[9] = target: T1, Sphingosine kinase 2 (Homo sapiens); experiment: Activity at human SPHK2 at 15 uM
[10] = target: Sphingosine 1-phosphate receptor 2 (Homo sapiens) (UniProt O95136); experiment: Ratio of agonistic EC50 for S1P to compound for human S1P2 receptor by [35S]GTPgammaS binding assay; assay type: functional; method in brief: as §1
[11] = target: T2, Sphingosine 1-phosphate receptor 4 (Homo sapiens) (UniProt O95977); experiment: Ratio of agonistic EC50 for S1P to compound for human S1P4 receptor by [35S]GTPgammaS binding assay; assay type: functional; method in brief: as §1
T2 sequence (whole entry): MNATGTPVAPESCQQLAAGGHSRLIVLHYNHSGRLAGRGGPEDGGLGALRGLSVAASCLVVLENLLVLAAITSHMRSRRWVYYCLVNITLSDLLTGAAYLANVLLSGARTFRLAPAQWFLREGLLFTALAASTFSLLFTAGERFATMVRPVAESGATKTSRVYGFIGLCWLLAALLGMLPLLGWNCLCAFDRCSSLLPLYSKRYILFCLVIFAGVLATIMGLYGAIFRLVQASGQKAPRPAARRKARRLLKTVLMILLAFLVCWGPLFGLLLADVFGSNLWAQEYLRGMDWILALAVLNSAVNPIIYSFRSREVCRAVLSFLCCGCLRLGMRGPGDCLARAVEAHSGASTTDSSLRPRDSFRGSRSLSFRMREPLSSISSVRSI

[12] = target: T2, Sphingosine 1-phosphate receptor 4 (Homo sapiens); experiment: Ratio of agonistic Emax for S1P to compound for human S1P4 receptor by [35S]GTPgammaS binding assay; assay type: functional; method in brief: as §1
[13] = target: Sphingosine kinase 1 (Homo sapiens) (UniProt Q9NYA1); experiment: Activity at human SPHK1 at 100 uM
Sequence of Sphingosine kinase 1 (Homo sapiens) (Q9NYA1 whole entry): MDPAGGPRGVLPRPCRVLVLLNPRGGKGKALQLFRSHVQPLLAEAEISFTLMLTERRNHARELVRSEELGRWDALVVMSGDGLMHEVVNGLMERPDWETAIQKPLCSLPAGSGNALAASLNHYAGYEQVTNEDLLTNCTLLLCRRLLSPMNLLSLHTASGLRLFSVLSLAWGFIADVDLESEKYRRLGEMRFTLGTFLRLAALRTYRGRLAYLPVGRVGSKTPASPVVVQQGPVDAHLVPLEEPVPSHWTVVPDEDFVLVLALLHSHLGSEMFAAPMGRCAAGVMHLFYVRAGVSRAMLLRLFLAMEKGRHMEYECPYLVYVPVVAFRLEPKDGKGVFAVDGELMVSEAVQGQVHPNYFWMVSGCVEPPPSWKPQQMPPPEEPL

| SMILES | Activity (Mus musculus) | Activity [1] | Ratio EC50 [2] | Ratio [3] | Ratio EC50 [4] | Ratio [5] | Ratio [6] | Ratio EC50 [7] | Ratio [8] | Activity [9] | Ratio EC50 [10] | Ratio EC50 [11] | Ratio [12] | Activity [13] |
| --- | --- | --- | --- | --- | --- | --- | --- | --- | --- | --- | --- | --- | --- | --- |
| CCCCCCCCc1ccc(-c2cnc([C@](C)(N)CO)[nH]2)cc1 | 75% | inactive |  |  |  |  |  |  |  |  |  |  |  |  |
| CCCCCCCCc1ccc(-c2coc(C(C)(N)COP(=O)(O)O)n2)cc1 (centres undefined) |  |  | 24.1 | 0.8 | 52.5 | 1 | 0.6 | 4.28 | 0 |  |  |  |  |  |
| CCCCCCCCc1ccc(-c2cnc([C@@](C)(N)CO)[nH]2)cc1 | 75% |  |  |  |  |  |  |  |  | 20% |  |  |  |  |
| CCCCCCCCc1ccc(-c2cnc([C@@](C)(N)COP(=O)(O)O)[nH]2)cc1.O=C(O)C(F)(F)F.O=C(O)C(F)(F)F | 75% |  | 3.62 | 0.87 | 50.8 | 0.65 | 0.83 | 1.09 | 0 |  | inactive | 0.59 | 0.93 |  |
| CCCCCCCCc1ccc(-c2cnc([C@](C)(N)COP(=O)(O)O)[nH]2)cc1.O=C(O)C(F)(F)F.O=C(O)C(F)(F)F | 75% |  | 16.1 | 0.92 | 1000 | 0.61 | 0.83 | 8.09 | 0 |  | inactive | 4.13 | 1.19 |  |
| CCCCCCCCc1ccc(-c2nc(C(C)(N)COP(=O)(O)O)no2)cc1 (centres undefined) |  |  | 21.6 | 1 |  |  | 1 | 2.5 | 0 |  |  |  |  |  |
| CCCCCCCCc1ccc(-c2nc(C(C)(N)CO)no2)cc1 (centres undefined) |  |  |  |  |  |  |  |  |  |  |  |  |  | Active |
| CCCCCCCCc1ccc(-c2noc(C(C)(N)COP(=O)(O)O)n2)cc1 (racemic) |  |  | 4.35 | 0.89 | 23 | 0.51 | 0.73 | 24.4 | 0 |  | inactive | 0.52 | 0.81 |  |
